# Source: PubChem BioAssay (several laboratories)
# UCH37 DUB inh: inhibitors of human UCH37 deubiquitinase, primary screen, biochemical, Ub-AMC cleavage, fluorescence. Ubiquitin carboxyl-terminal hydrolase isozyme L5 (Homo sapiens), Q9Y5K5. inhibition, % (concentration not given with the values). AID 588478, 2011. 330,000 compounds, 0.33% hits. purified proteasome/UCH37;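 active = mean inhibition over replicate wells above about 20%, limit read from the data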;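 also: 0% = compound-free wells with enzyme and 100% = wells lacking proteasome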
# Target sequence (Q9Y5K5 whole entry, looked up): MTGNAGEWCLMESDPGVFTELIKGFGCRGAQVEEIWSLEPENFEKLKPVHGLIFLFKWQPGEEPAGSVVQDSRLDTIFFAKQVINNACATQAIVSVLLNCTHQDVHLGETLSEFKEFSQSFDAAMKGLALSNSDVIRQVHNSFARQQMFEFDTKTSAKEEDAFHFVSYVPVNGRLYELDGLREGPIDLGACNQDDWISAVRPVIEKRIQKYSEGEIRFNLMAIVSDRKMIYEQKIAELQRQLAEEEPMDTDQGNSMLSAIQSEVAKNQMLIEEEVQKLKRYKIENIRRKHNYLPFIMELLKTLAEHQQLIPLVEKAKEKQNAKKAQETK
#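 Assay system: Proteasome-bound UCH37. Buffer or medium: pH 7.4 Tris-HCl (50 mM) with ovalbumin, ATP-MgCl2, DTT. Incubation: 30 min preincubation with enzyme, 25 min cleavage at room temperature. Measured by: fluorescence, ex 355 nm, em 460 nm. Read-out basis: percent inhibition. Control set: wells without proteasome as full block, compound-free enzyme plus substrate as uninhibited.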
# ATG4B inh: ATG4B protease inhibitors, primary screen, biochemical, fluorescence, uHTS | Cysteine protease ATG4B (Homo sapiens), Q9Y4P1 | ATG4B cleavage of LC3-PLA2, NBD-HPC fluorescence, 1 h | inhibition, % at 8.33 µM | 340,000 compounds, 0.51% hits | AID 504462, 2011; in the data active = inhibition above about 40%
# Rin1 Abl inh: inhibitors of Rin1-Abl protein binding, primary screen, biochemical, TR-FRET | Tyrosine-protein kinase ABL1 (Homo sapiens) + Ras and Rab interactor 1 (Homo sapiens), … | inhibition, % at 7.35 µM | 360,000 compounds, 0.4% hits | AID 588664, 2011; in the data active = inhibition above about 5%, passing the limit was not always enough
# TbMetRS inhib: T. brucei MetRS inhibitors, primary screen, biochemical, luminescence. methionyl-tRNA synthetase (Trypanosoma brucei brucei). purified T. brucei MetRS, ATP depletion, Kinase-Glo luminescence. AID 624268, 2012. 360,000 compounds, 0.4% hits. inhibition, % at 11.9 µM;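 active = inhibition above a per-plate cutoff of the control wells' mean inhibition plus 3 SD, cut at about 5.5% in these data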;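 also: 0% = DMSO wells median and 100% = median of wells with control inhibitor compound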
#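 Material: T. brucei methionyl-tRNA synthetase, purified; reagent: substrates ATP, L-methionine and bulk Escherichia coli tRNA; dosing: 11.9 µM single point; timing: 15 min plus 2 h at 25 °C; detection: luminescence of leftover ATP; evaluation: % inhibition; control set: DMSO-only wells as low control; replicates: singlicate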
# UCH37 reconfirm: retest of human UCH37 deubiquitinase inhibitors, confirmation, biochemical, Ub-AMC cleavage rate, fluorescence. shares compounds with UCH37 DUB inh. Proteasome-bound UCH37. inhibition, % at 20 µM. 480 compounds, 27% hits. AID 624100, 2012;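 active = average inhibition over replicates above about 50%, so the earlier screening hit is confirmed, limit read from the data; inactive = the rest, counted as false positives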;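 also: based on cleavage rate fitted by regression over a 30 min kinetic read; 0% = proteasome plus Ub-AMC and 100% = Ub-AMC without proteasome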
# Rin1-Abl confirm: Rin1-Abl binding inhibitor retest, confirmation, biochemical, TR-FRET | shares compounds with Rin1 Abl inh | purified proteins | inhibition, % at 7.35 µM | 1,300 compounds, 49% hits | AID 602124, 2011
# GFP quench: GFP fluorescence inhibitors and quenchers, artefact control for Rin1-Abl interaction inhibitor project, biochemical; shares compounds with Rin1 Abl inh; inhibition, % at 6.75 µM; inhibitors/quenchers counterscreen; 1,300 compounds, 8.5% hits;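 also: ABL1-eGFP fusion protein alone without its partner RIN1-SBP; 0% = protein with vehicle and 100% = wells lacking protein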
# GFP quench dose: GFP fluorescence inhibitors and quenchers, dose response, artefact control for Rin1-Abl interaction inhibitor project, biochemical; shares compounds with Rin1 Abl inh; GFP fluorescence interference/quenching counterscreen; IC50, µM; 230 tested, under 10 active; call rule not given here;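 also: ABL1-eGFP fusion protein alone without its RIN1 binding partner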
# Tb MetRS conf: T. brucei MetRS inhibitors, confirmation, biochemical, luminescence; shares compounds with TbMetRS inhib; T. brucei MetRS enzyme, luminescence (ATP depletion); inhibition, % at 11.9 µM; 1,400 compounds, 93% hits; AID 624412, 2012; in the data active = inhibition above about 7%
# Jurkat tox: Jurkat T cell cytotoxicity, cytotoxicity control for T. brucei MetRS inhibitor project, luminescence, high throughput | AID 624413, 2012 | shares compounds with TbMetRS inhib | Jurkat cells viability, ATP luminescence | 1,400 compounds, 12% hits | inhibition, % at 8.3 µM; in the data active = inhibition above about 15%;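 also: 0% = vehicle and 100% = reference inhibitor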
# TbMetRS FP orth: T. brucei MetRS inhibitors, orthogonal assay for T. brucei MetRS inhibitor project, biochemical, fluorescence polarization; purified T. brucei MetRS; shares compounds with TbMetRS inhib; 1,400 compounds, 44% hits; inhibition, % at 11.9 µM; in the data active = inhibition above about 17%;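 also: 0% = vehicle wells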
# The depositor's hits bear a star; i = inactive; / = no result shown. Sampled rows, rich in hits. Any-hit rate of the full collection: about 1.4%. Rule as the data show it, unless noted: active = inhibition above about 6.5%; inactive = the rest.
SMILES,UCH37 DUB inh,ATG4B inh,Rin1 Abl inh,TbMetRS inhib,UCH37 reconfirm,others
C#CCOCCOCCOCCNc1nc(N2CCN(C(=O)[C@H](CCCCN)n3cc(CN)nn3)CC2)nc(N2CCN(C(=O)[C@H](CCCCN)n3cc([C@@H](N)[C@H](C)CC)nn3)CC2)n1,36*,8,-1,0,4,
CC1=NN(c2cc(Cl)c(S(=O)(=O)O)cc2Cl)C(=O)C1,3,1,4,0,/,
CCOc1ccc(C2/C(=C(/O)c3ccc(F)cc3)C(=O)C(=O)N2CCCN(C)C)cc1 (stereo not given),35*,-5,-2,-1,16,
O=C(NN=c1c(=O)c2ccccc2c1=O)c1ccccc1,79*,-13,23*,1,77*,Rin1-Abl confirm=29*;GFP quench=0;GFP quench dose=>68
O=C(O)CN1C(=O)/C(=C\c2cccc(OCc3ccc(Cl)cc3)c2)SC1=S,28*,11,1,1,82*,
O=C(O)c1cccc(NC2=C(N3CCOCC3)C(=O)c3ccccc3C2=O)c1,28*,-1,7.2*,0,14,Rin1-Abl confirm=-7;GFP quench=-1
O=C1N[C@H](Cc2ccccc2)COC(=O)[C@H](Cc2ccc(F)cc2)C/C=C\C[C@H]1CC(=O)N(CCO)Cc1ccccc1,2,-20,1,1,/,
Cc1cc(C)nc(SCc2nnc(SCC(=O)N3CCCc4ccccc43)n2C)n1,-1,3,2,-1,/,
CC(=O)Nc1ccc(S(=O)(=O)N2CCC(c3nc4ccc(C)cc4[nH]3)CC2)cc1,28*,2,4,1,12,
CCOc1ccc(C(=O)Nc2cccc3ncccc23)cc1Cl,-7,6,-1,0,/,
Cc1[nH][nH]c(=O)c1C(c1ccc(-c2ccc(Cl)c(Cl)c2)o1)c1c(C)[nH][nH]c1=O,42*,17,13*,0,27,Rin1-Abl confirm=4;GFP quench=6
CCCCOC(=O)CSc1nc(N)c(C#N)c(-c2ccc(OCC)cc2)c1C#N,-1,-5,0,-1,/,
COc1ccc(C(C[N+](=O)[O-])c2c(C)cc3ccccn23)cc1 (stereo not given),3,14,2,-1,/,
O=C(CSCc1ccccc1)N1CCN(C(=O)c2ccco2)CC1,3,0,-1,0,/,
O=C1CCCC2=C1C1(O)C(=O)c3ccccc3C1(O)O2 (stereo not given),65*,-1,19*,0,79*,Rin1-Abl confirm=9.1*;GFP quench=-2
CC(C)=CCC(C)(C)C1OCCN1C(=O)c1ccccc1 (stereo not given),63*,-11,4,-1,68*,
Cn1cccc1/C=C1\SC(=S)N(CC(=O)O)C1=O,25*,1,-5,-1,30,
CC(=O)NCCc1nc2ccccc2[nH]1,3,-2,-1,0,/,
CC[C@H]1c2[nH]c3ccc(C(C)C)cc3c2[C@@H]2CCN3C(=O)CCC[C@H]1[C@H]23,/,-4,-1,0,/,
COc1ccc(/C(O)=C2/C(=O)C(=O)N(CC3CCCO3)C2c2ccc(O)c(OC)c2)cc1 (stereo not given),11,-8,3,0,/,
O=C(c1ccco1)N1CCN(S(=O)(=O)c2cc(Cl)ccc2Cl)CC1,0,-4,-2,0,/,
O=C(CN1CCN(C(=O)c2ccccc2)CC1)NC(=O)NCCC1=CCCCC1,9,0,4,0,/,
COc1ccc(N(N=C2Sc3ccccc3C2=O)C(C)=O)cc1,78*,/,/,/,29,
Nc1cccc2nc3ccccc3cc12,-123,-9,-6,-1,/,
O=C1C(c2c(O)[nH]c3ccccc23)=Nc2ccccc21,3,4,-5,0,/,
SMILES,UCH37 DUB inh,ATG4B inh,Rin1 Abl inh,TbMetRS inhib,UCH37 reconfirm,others
COc1cc(/C=C(\C#N)c2nc3ccccc3s2)cc([N+](=O)[O-])c1O,26*,0,2,-1,53*,
Cn1c(NC(=O)c2ccc(Cl)cc2Cl)cc(=O)n(C)c1=O,-1,2,-3,0,/,
CCc1nnc(NS(=O)(=O)c2ccc(Nc3ccc([N+](=O)[O-])c4nonc34)cc2)s1,35*,13,-4,7.0*,31,Tb MetRS conf=11*;Jurkat tox=-4;TbMetRS FP orth=-3
O=[N+]([O-])c1cccc(OCCN2CCC(Cc3ccccc3)CC2)c1,4,6,0,-1,/,
COc1ccc(C(C[N+](=O)[O-])c2c(C)[nH]n(-c3ccccc3)c2=O)cc1 (stereo not given),77*,-4,11*,0,7,Rin1-Abl confirm=6.6*;GFP quench=-2
Cn1c(C(=O)N2CCCC(C(=O)NCCc3ccccc3)C2)cc2sccc21 (stereo not given),1,-9,-1,0,/,
COc1ccc(NC(=O)CNC(=O)C2CCCCC2)cc1,-1,-2,1,-1,/,
CCOc1ccc(CCNC(=O)CCc2nc3ccccc3[nH]2)cc1OCC,1,-8,-1,3,/,
Cc1[nH][nH]c(=O)c1C(c1c(C)[nH][nH]c1=O)c1cn(Cc2cccc3ccccc23)c2ccccc12,83*,-10,19*,3,50,Rin1-Abl confirm=6.5*;GFP quench=3
O=C(NN=Cc1ccc(O)c(O)c1)c1ccccc1,/,/,7,0,/,
Cc1ccc(NC2C(=O)NC(=O)NC2=O)cc1,80*,-2,17*,1,-2,Rin1-Abl confirm=16*;GFP quench=-1
